The record followed here is ChEMBL document CHEMBL5096188, “Quinolinonyl Non-Diketo Acid Derivatives as Inhibitors of HIV-1 Ribonuclease H and Polymerase Functions of Reverse Transcriptase” (J Med Chem, 2021).

Active and inactive are the calls of the source. No cut-off for these calls is given here.

Chain of Human immunodeficiency virus type 1 integrase (Q7ZJM1 whole entry): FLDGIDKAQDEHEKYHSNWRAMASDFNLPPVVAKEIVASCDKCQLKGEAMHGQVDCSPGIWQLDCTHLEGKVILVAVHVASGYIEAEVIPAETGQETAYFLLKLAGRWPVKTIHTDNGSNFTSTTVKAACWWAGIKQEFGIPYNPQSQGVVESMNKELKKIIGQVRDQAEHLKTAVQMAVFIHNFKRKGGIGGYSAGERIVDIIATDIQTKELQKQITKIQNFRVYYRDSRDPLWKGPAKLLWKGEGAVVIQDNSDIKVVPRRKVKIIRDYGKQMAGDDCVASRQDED

One series addresses T1, Human immunodeficiency virus type 1 reverse transcriptase (Human immunodeficiency virus 1, UniProt Q72547). Briefly: Inhibition of recombinant His-tagged wild-type HIV-1 group M subtype B BH10 reverse transcriptase-associated RNase H activity harboring p66/p51 hetrodimer expressed in Escherichia coli M15 using GTTTTCTTTTCCCCCCTGAC-30 fluorescein/50-CAAAAGAAAAGGGGGGACUG-30 Dabcyl RNA/DNA template-primer as substrate incubated for 1 hr by multilabel counter plate reader analysis.
Conditions: not given
The procedure, abridged:
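His-tagged p66/p51 RT was expressed in E. coli M15, with mutations placed in p66 by site-directed mutagenesis. The mix held 50 mM Tris HCl pH 7.8, 6 mM MgCl2, 1 mM DTT, 80 mM KCl, 250 nM fluorescein/Dabcyl RNA/DNA hybrid and serial compound dilutions, with no preincubation. Reactions were started with enzyme (wt, R448A, K451A 20 ng; K540A 40 ng; N474A 500 ng), run 1 h at 37 °C and read at 490/528 nm. Duplicates were repeated at least twice; IC50 is mean ± SD.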
The IC50 is the concentration that inhibits the measured activity by half. As for `CCOC(=O)c1cn(Cc2ccc(F)cc2)c2ccc(OCCCN(C)C)cc2c1=O`, the IC50 is > 100 µM.

`CCOC(=O)c1cn(Cc2ccc(F)cc2)c2ccc(S(C)(=O)=O)cc2c1=O`: the IC50 is > 100 µM.

For `O=C(O)c1cn(Cc2ccc(F)cc2)c2ccc(C(F)(F)F)cc2c1=O`, the IC50 is > 100 µM.

`COc1ccc2c(c1)c(=O)c(C(=O)O)cn2Cc1ccc(F)cc1`: the IC50 was > 100 µM.

`CCOC(=O)c1cn(Cc2ccc(F)cc2)c2ccc(OC)cc2c1=O`: the IC50 is > 100 µM.

Turning to `N#Cc1ccc2c(c1)c(=O)c(C(=O)O)cn2Cc1ccc(F)cc1`, the IC50 is > 100 µM.

In the case of `O=C(O)c1cn(Cc2ccc(F)cc2)c2ccccc2c1=O`, the IC50 was > 100 µM.

For `CCOC(=O)c1cn(Cc2ccc(F)cc2)c2ccc(C#N)cc2c1=O`, the IC50 was > 100 µM.

Consider `CCOC(=O)c1cn(Cc2ccc(F)cc2)c2ccc(O)cc2c1=O`, for which the IC50 is > 100 µM.

In the case of `CCOC(=O)c1cn(Cc2ccc(F)cc2)c2ccc(OCc3ccc(-c4ccccc4)cc3)cc2c1=O`, the IC50 is > 100 µM.

The target in the next series is T1, Human immunodeficiency virus type 1 reverse transcriptase. Briefly: Inhibition of HIV-1 reverse transcriptase associated RNA-dependent DNA polymerase activity using poly(A)-oligo(dT) as template/primer incubated for 30 mins by multilabel counter plate reader analysis.
Conditions: not given
As for `O=C(/C=C/c1ccc2c(c1)c(=O)c(C(=O)O)cn2Cc1ccc(F)cc1)c1ccccc1`, the IC50 is > 100 µM.

A further series has as its target Human immunodeficiency virus type 1 integrase (Human immunodeficiency virus 1, UniProt Q7ZJM1). As to the kind of experiment: Inhibition of recombinant His-tagged HIV-1 NL4-3 integrase expressed in Escherichia coli BL21 pLys using GTGTGGAAAATCTCTAGCA/ACTGCTAGAGATTTTCCACAC as DNA substrate incubated for 2 hrs by densitometric analysis.
Conditions: not given
For `CC(=O)c1ccc2c(c1)c(=O)c(C(=O)O)cn2Cc1ccc(F)cc1`, the IC50 is > 100 µM.

Take `O=C(O)c1cn(Cc2ccc(F)cc2)c2ccc(OCc3cccc(Cl)c3Cl)cc2c1=O`: the IC50 was > 100 µM.

On to `O=C(O)c1cn(Cc2ccc(F)cc2)c2ccc(OCc3ccc4c(c3)OCO4)cc2c1=O`, for which the IC50 was > 100 µM.

Turning to `CCOC(=O)/C=C/C(=O)/C=C/c1cccn1Cc1ccccc1Cl`, the IC50 is > 100 µM.

Take `O=C(O)c1cn(Cc2ccc(F)cc2)c2ccc(OCc3ccc(-c4ccccc4)cc3)cc2c1=O`: the IC50 was > 250 µM.

Turning to `CCOC(=O)c1cn(Cc2ccc(F)cc2)c2ccc(C(C)=O)cc2c1=O`, the IC50 is > 100 µM.

For `O=C(O)c1cn(Cc2ccc(F)cc2)c2ccc(OCc3cccc4ccccc34)cc2c1=O`, the IC50 is > 100 µM.

Tested on in the next series: not listed separately
As to the kind of experiment: Selectivity index, ratio of CC50 for cytotoxicity against human HeLa-CD4-LTR-beta-gal cells to EC50 for antiviral activity against HIV 1 infected in human HeLa-CD4-LTR-beta-gal cells. In kind it is toxicity, cell-based. The settings on record: read-out: Ratio CC50/EC50. The method in brief: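 Selectivity index is CC50/EC50. Both values come from HeLa-CD4-LTR-β-gal cells at 24 h. EC50 is from β-galactosidase readout after infection with in-house HIV-1 (H9-laï coculture). CC50 is from the CellTiter 96 AQueous One proliferation assay.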
Turning to `CCOC(=O)/C=C/C(=O)/C=C/c1cccn1Cc1ccccc1Cl`, the selectivity ratio was > 13.7.

Tested on in a further series: not listed separately
As to the kind of experiment: Metal chelating activity assessed as Mg2+-compound complex formation at 3.8 x 10^-5M by UV-visible spectrophotometric titration analysis. To be noted: dose 3.8 10^-5M. The method in brief:
(§1)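 Compound in absolute ethanol, titrated with MgCl2 stock solutions (4 10–5 to 0.2 M, diluted in ethanol). UV–vis spectra were recorded from 230 to 370 or 600 nm against ethanol in a 1 cm quartz cuvette, in triplicate. Stoichiometry was found by Job's method using equimolar metal/ligand mixtures. ΔA was plotted against ligand mole fraction, and the maximum was located by linear regression.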
Take `O=C(O)c1cn(Cc2ccc(F)cc2)c2ccc(OCc3cccc4ccccc34)cc2c1=O`: the outcome was Active.

Tested on in another series: not listed separately
Briefly: Metal chelating activity assessed as Mg2+-compound complex formation at 4.1 x 10^-5 M by UV-visible spectrophotometric titration analysis. To be noted: dose 4.1 10^-5M. The method in brief:
as §1
For `CCOC(=O)c1cn(Cc2ccc(F)cc2)c2ccc(OCc3cccc4ccccc34)cc2c1=O`, the outcome was Active.
